Compound activity deposited in PubChem BioAssay by several laboratories.
APJ antag = antagonists of human APJ apelin receptor; AID 2521; inhibition, % at 20 µM; CHO-K1 APJ beta-arrestin complementation, luminescence; P35414; 330,000 tested, 0.32% active;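 active = inhibition above about 40% at 20 µM, limit read from the data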;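 note: cells challenged with 10 nM apelin-13 agonist together with compound; plate controls were apelin-13 plus DMSO wells for no effect and DMSO wells lacking apelin-13 for full effect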
Target sequence (P35414 whole entry, looked up): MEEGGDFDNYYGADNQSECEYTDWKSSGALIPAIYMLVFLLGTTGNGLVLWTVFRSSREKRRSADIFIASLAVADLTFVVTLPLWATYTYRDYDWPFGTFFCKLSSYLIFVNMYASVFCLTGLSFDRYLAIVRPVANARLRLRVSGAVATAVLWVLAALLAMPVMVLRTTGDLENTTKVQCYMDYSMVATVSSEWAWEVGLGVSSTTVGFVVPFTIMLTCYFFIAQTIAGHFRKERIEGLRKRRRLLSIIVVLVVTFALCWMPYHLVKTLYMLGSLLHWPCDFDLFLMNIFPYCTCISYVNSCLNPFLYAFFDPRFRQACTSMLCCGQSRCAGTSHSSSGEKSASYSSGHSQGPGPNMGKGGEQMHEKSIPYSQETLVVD
PfGluPho inh = PfG6PD (Plasmodium falciparum) enzyme inhibition | PfGluPho enzyme, NADPH resazurin-diaphorase fluorescence | inhibition, % at 20 µM | 350,000 tested, 0.78% active;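 active = inhibition reaching at least a set limit at 20 µM in the primary screen, cut at about 59% in these data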;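 note: 0% = DMSO wells with substrate and 100% = DMSO wells lacking glucose-6-phosphate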
CCR6 antag = antagonists of human CCR6 receptor | CHO-K1 CCR6 PathHunter beta-arrestin, luminescence, CCL20-stimulated | 340,000 tested, 0.49% active | P51684 | inhibition, % at 20 µM | AID 493098;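 active = compounds whose inhibition of the agonist-driven luminescence signal at 20 µM reaches about 50%, limit read from the data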;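 note: cells stimulated with CCL20 at 14 nM final; plate controls were DMSO with CCL20 for no effect and DMSO without agonist for full effect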
APJ agonist = APJ receptor agonism. P35414. CHO-K1 APJ PathHunter beta-arrestin, luminescence; 0% DMSO wells, 100% apelin. activation, % at 20 µM. 330,000 tested, 0.11% active. AID 2520;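 active = activation more than six SD over the plate average, tested at 20 µM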;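 note: 0% = DMSO alone and 100% = apelin-13 at 10 nM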
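Assay system: CHO-K1 cells stably expressing ProLink-tagged human APJ and arrestin–beta-gal acceptor. Compound dosing: 20 µM single point, 1% DMSO. Times: 16-18 h seeding, 90 min dark compound exposure, 60 min detection. Detection: beta-gal luminescence. Evaluation: APJ–arrestin association signal. Controls: negative DMSO alone, positive Apelin-13 at 10 nM.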
CXCR6 block = inhibitors of human CXCR6 receptor; O00574; CHO-K1 PathHunter CXCR6 beta-arrestin, luminescence; inhibition, % at 20 µM; 360,000 tested, 0.36% active; AID 602244; in the data active = inhibition above about 34%, passing the limit was not always enough;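 note: antagonist mode with CXCL16 agonist at 10 nM final; 0% = 10 nM CXCL16 with DMSO and 100% = unstimulated wells without agonist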
Beta2AR agonist = human beta-2 adrenergic receptor agonism by FAP. P07550. Am2.2-beta2AR cells, FAP receptor internalization, flow cytometry. response, % (no concentration beside the values). 340,000 tested, 0.43% active. AID 504454;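 active = response above a set limit, near 3 SD of response in nonfluorescent compounds, cut at about 42% in these data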
PfGluPho conf = confirmation of Plasmodium falciparum G6PD inhibitors. shares compounds with PfGluPho inh. recombinant PfGluPho, NADPH-diaphorase-resazurin fluorescence. inhibition, % at 20 µM. 2,400 tested, 34% active. AID 504753;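 active = inhibition of at least 50% at 20 µM in any single replicate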;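 note: 0% = DMSO with substrate and 100% = DMSO lacking glucose-6-phosphate substrate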
Diaphorase 10uM = counter-screen for P. falciparum G6PD inhibitors: diaphorase inhibitors, oxidizers. shares compounds with PfGluPho inh. diaphorase-coupled resazurin reduction, fluorescence, NADPH 10 uM. inhibition, % at 20 µM. 820 tested, 39% active;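 active = average inhibition reaching 50% or more with the compound at 20 µM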;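 note: resorufin red fluorescence formed as diaphorase reduces resazurin using NADPH; 0% = DMSO with enzyme and 100% = DMSO without enzyme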
Diaphorase 30uM = counter-screen for P. falciparum G6PD inhibitors: diaphorase inhibitors, oxidizers | AID 504863 | Diaphorase/resazurin coupled assay, resorufin fluorescence, 30 uM NADPH | 820 tested, 29% active | inhibition, % at 20 µM | shares compounds with PfGluPho inh;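 active = inhibition averaging 50% or more, tested at 20 µM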;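 note: 0% = DMSO with enzyme and 100% = DMSO wells lacking diaphorase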
* = called active by the depositor; . = not tested or not shown. An excerpt weighted towards active compounds, which were near 1.7% of everything screened.

SMILES	APJ antag	PfGluPho inh	CCR6 antag	APJ agonist	CXCR6 block	Beta2AR agonist	PfGluPho conf	others
O=c1[nH]c2ccc(Br)cc2o1	.	-14	7	.	-1	-3	.
Cc1cc(C)c(S(=O)(=O)Nc2ccccc2-c2ccccc2)c(C)c1	-7	85*	29	-2	-1	3	8
CC1(C)NC(=O)N(CCC(=O)Nc2ccc(C(C)(C)C)cc2)C1=O	.	3	.	.	7	.	.
Cc1ccc(-c2nc(N)s[n+]2-c2ccccc2)cc1	.	110*	-5	.	-12	-12	56*	Diaphorase 10uM=-35;Diaphorase 30uM=-23
CN1C(=O)NC(c2ccccc2[N+](=O)[O-])C2=C1CCCC2=O (stereo unspecified)	-36	33	-10	2	-18	-36	.
O=C1N(CN2CCN(Cc3ccccc3)CC2)c2ccccc2C12OCCCO2	-3	9	11	-2	-14	-2	.
CCOc1ccc2c(c1)C(=O)C(=O)N2CC1COc2ccccc2O1 (stereo unspecified)	5	63*	33	-3	15	22	11
Cc1ccc(CSCC(=O)N/N=C/c2sccc2C)cc1	-17	78*	-2	-5	0	-3	52*	Diaphorase 10uM=63*;Diaphorase 30uM=54*
O=C(Nc1cccc([N+](=O)[O-])c1)c1cc2ccccc2cc1O	-16	73*	26	7	3	23	11
CC(C)c1nc2sc3c(=O)n(N)cnc3c2c2c1COC(C)(C)C2	4	60*	7	-2	-2	-19	15
Cc1ccc(C)c(OCCC(=O)NCCc2ccc(S(N)(=O)=O)cc2)c1	-7	-4	13	-5	-7	6	.
CCOc1ccccc1N1CCN(S(=O)(=O)c2cc(C)ccc2OC)CC1	-2	14	8	-2	6	3	.
COC1=CC(=O)C=C(OC)C1(O)CC(C)=O	.	68*	-3	.	-13	12	54*	Diaphorase 10uM=-7;Diaphorase 30uM=-14
COc1ccc(C(C[N+](=O)[O-])c2c(C)[nH]n(-c3ccccc3)c2=O)cc1 (stereo unspecified)	2	16	23	5	-20	13	.
CN1CCSc2ccc(C(=O)Nc3cccc(F)c3)cc21	-23	64*	6	1	1	4	14
CC1CCCN(C(=O)C(=O)Nc2ccc3nc4n(c(=O)c3c2)CCCCC4)C1 (stereo unspecified)	-31	-14	-9	0	3	-9	.
Cc1ccccc1-n1sc2cc(F)ccc2c1=O	-42	114*	21	0	9	7	114*	Diaphorase 10uM=-12;Diaphorase 30uM=-25
O=C(CSc1nnc(SCc2cccc3ccccc23)s1)N/N=C/c1c[nH]c2ccccc12	0	42	19	3	-9	0	.
CCc1ccc(N2C(=O)C(Cl)=C(Nc3ccc(C(=O)N4CCCC4)cc3)C2=O)cc1	6	-17	12	4	4	3	.
Cc1n[nH]c(C)c1Sc1ccccc1[N+](=O)[O-]	4	14	11	-3	9	1	.
COc1ccc(CSCC(=O)N/N=C/c2ccccc2OCc2ccccc2)cc1	2	89*	22	-7	11	0	20
Cc1ccc(S(=O)(=O)N2CCN(C(=O)CN3CCN(c4ccc(O)cc4)CC3)CC2)cc1	.	64*	-2	.	-9	-4	25
COC(=O)CCC(=O)OC1(C)C(=O)C2=CN(CC(C)C)C(c3ccc(OC)cc3)=CC2=C(Br)C1=O (stereo unspecified)	-118	.	.	16	.	.	.
COc1ccc(OC)c(/C=N\NC(=O)CSc2nnc(CCCc3ccc(OC)c(C)c3)o2)c1	6	96*	13	-4	-7	3	22
O=S(=O)(NCCOc1ccccc1Cl)c1ccc2oc3ccccc3c2c1	-3	58	16	4	-4	-3	.
SMILES	APJ antag	PfGluPho inh	CCR6 antag	APJ agonist	CXCR6 block	Beta2AR agonist	PfGluPho conf	others
Cc1cccc(C2(c3cccc(C)c3)CC2C(=O)Nc2ccc([N+](=O)[O-])cc2O)c1 (stereo unspecified)	-24	113*	58*	0	14	26	60*	Diaphorase 10uM=55*;Diaphorase 30uM=38
C[C@@H]1CN([C@H](C)CO)C(=O)CCCn2nncc2CO[C@@H]1CN(C)C(=O)CCC(F)(F)F	.	3	.	.	2	.	.
O=C(NCc1nnnn1-c1ccc(F)cc1)c1ccc2c(c1)OCO2	.	-5	.	.	2	.	.
Cc1nc2c(=O)[nH]c(=S)n(C)c2nc1C	-2	65*	6	-1	2	-2	35
COc1ccc(CC(=O)Nc2cccc(/C(C)=N/NC(=O)C3(C)CC3(Br)Br)c2)cc1 (stereo unspecified)	11	1	10	12	-11	11	.
CCC1CN(S(=O)(=O)c2ccc3c(c2)NC(=O)CC(=O)N3)c2cc(Cl)ccc2O1 (stereo unspecified)	10	19	6	-1	6	8	.
Nc1nc(N)c2ncn(C3C=CC(CO)C3)c2n1 (stereo unspecified)	.	.	.	.	6	.	.
O=C(CSC1=NS(=O)(=O)c2ccccc2N1)Nc1nccs1	-5	-7	5	0	10	-1	.
CC1=NN(c2ccccc2)C(=O)/C1=C/c1cccc(C)c1	14	-4	11	-2	6	14	.
CC(=O)N(Cc1ccc(F)cc1)C1=C(NCc2ccccc2)C(=O)c2ccccc2C1=O	.	71*	23	.	9	18	46
CC1(OC(=O)C2CCCC2)C(=O)C=C2C=C(c3ccsc3)N(C3CC3)C=C2C1=O (stereo unspecified)	-17	80*	-3	21	-19	1	28
CC1(c2ccc(Cl)cc2Cl)NC(=O)N(CC(=O)NCCC2=CCCCC2)C1=O (stereo unspecified)	.	7	.	.	1	.	.
Cc1cc2c(N)cccc2nn1	-37	100*	2	9	-5	13	4
CSCC[C@H](NC(=O)N1CCn2c1nc1ccccc12)C(=O)NCc1ccco1	-7	14	11	-3	-8	-8	.
CC(=O)Nc1cccc(NC(=O)Cc2cccs2)c1	2	-4	-7	2	-3	-4	.
COc1ccc(NC(=S)N(CCC(C)C)C2CCN(C(C)C)CC2)cc1Cl	10	69*	7	-5	2	7	83*	Diaphorase 10uM=-13;Diaphorase 30uM=-14
Cn1c(=O)c2c(-c3ccccc3)n(-c3ccccc3Br)cc2n(C)c1=O	.	.	.	.	4	.	.
CCCCCCn1c(=O)n2n(c1=O)[C@@H]1CN(S(=O)(=O)c3ccc(C)cc3)C[C@]1(O)[C@@H](OC(=O)NCC1CCCCC1)C2	.	65*	.	.	-5	.	-26
O=C(CN(c1ccc(F)cc1)S(=O)(=O)c1ccccc1)NC1CC2CCC1C2 (stereo unspecified)	15	-6	0	-5	-1	-5	.
